Activity calls are given as the source filed them. No cut-off for these calls is given here. Where only a bound is given, the exact number is not on record here.

We go through 1 compound from ChEMBL document CHEMBL4145686, “Discovery of a Potent and Selective Steroidal Glucocorticoid Receptor Antagonist (ORIC-101)” (J Med Chem, 2018).

In data set [1] the target is T1, Glucocorticoid receptor (Homo sapiens, UniProt P04150).
T1 sequence (P04150 whole entry): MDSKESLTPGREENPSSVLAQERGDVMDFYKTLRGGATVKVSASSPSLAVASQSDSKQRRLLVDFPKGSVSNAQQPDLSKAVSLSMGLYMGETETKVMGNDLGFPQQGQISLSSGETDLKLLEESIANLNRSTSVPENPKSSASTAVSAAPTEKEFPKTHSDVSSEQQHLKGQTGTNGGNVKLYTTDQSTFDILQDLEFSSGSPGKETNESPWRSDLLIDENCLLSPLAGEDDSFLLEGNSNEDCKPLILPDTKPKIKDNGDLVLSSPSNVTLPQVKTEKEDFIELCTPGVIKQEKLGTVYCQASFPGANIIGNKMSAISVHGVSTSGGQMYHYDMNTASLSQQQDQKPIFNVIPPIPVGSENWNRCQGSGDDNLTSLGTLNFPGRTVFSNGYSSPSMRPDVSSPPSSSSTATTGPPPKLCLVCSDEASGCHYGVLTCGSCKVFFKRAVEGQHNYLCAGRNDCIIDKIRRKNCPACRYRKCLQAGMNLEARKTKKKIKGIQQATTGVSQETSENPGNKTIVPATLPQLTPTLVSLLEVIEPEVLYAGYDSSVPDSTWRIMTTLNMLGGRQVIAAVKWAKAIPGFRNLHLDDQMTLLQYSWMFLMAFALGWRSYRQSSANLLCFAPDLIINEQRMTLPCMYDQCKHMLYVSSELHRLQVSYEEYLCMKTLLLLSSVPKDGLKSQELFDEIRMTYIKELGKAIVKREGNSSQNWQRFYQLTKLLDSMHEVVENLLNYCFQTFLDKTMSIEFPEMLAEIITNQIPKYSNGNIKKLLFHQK
Kind of data set: Antagonist activity at human GR expressed in CHO-K1 cells assessed as reduction in dexamethasone-induced response incubated for 20 hrs by luciferase reporter gene assay. Format: cell-based.

Data set [2] concerns the target T2, Androgen receptor (Homo sapiens, UniProt P10275).
T2 sequence (P10275 whole entry): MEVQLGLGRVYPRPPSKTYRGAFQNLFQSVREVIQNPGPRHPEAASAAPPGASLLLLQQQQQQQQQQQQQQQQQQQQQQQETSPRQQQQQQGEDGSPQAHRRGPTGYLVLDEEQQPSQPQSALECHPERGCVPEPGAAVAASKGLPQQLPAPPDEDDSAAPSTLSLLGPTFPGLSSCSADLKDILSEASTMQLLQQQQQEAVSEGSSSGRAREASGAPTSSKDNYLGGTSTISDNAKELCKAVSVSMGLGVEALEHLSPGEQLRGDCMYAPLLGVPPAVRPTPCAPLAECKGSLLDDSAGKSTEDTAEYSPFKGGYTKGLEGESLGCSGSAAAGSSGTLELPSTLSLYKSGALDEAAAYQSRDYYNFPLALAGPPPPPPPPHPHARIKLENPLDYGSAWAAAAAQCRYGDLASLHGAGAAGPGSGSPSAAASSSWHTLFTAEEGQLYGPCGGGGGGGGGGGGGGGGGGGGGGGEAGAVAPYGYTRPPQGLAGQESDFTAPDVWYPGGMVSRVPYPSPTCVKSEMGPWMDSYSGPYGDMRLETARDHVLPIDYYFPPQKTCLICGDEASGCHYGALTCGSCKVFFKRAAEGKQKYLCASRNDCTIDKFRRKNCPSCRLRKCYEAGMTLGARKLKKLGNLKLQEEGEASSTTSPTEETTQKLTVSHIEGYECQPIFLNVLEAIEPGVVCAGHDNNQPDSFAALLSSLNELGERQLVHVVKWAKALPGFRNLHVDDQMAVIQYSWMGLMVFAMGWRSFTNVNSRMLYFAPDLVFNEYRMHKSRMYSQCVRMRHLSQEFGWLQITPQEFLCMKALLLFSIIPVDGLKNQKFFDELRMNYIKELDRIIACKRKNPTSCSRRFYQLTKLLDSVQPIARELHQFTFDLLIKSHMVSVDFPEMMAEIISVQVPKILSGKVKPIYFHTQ
The experiment in a line: Agonist activity at AR in human MDA-MB-453 cells assessed as increase in […] gene expression at 111 to 333 nM incubated for 24 hrs by RT-qPCR method. The class given is cell-based. The note with it: mda-mb-453, 24 h, 0.333 µM. Background: In qPCR the cycle at which signal appears reflects the starting amount.

A short description of data set [3]: Clearance in rat at 0.5 mg/kg, iv. The class given is ADME, organism-based. As to conditions: in vivo.
Data set [4] is described as follows: Volume of distribution at steady state in rat at 0.5 mg/kg, iv. The class given is ADME, organism-based. As to conditions: in vivo, read-out: Vdss.
Data set [5] can be described thus: Clearance in mini pig at 0.5 mg/kg, iv. The class given is ADME, organism-based, Sus scrofa. The note with it: in vivo.
Data set [6] can be described thus: Half life in mini pig at 0.5 mg/kg, iv. Format: ADME, organism-based, Sus scrofa. The note with it: in vivo.
A short description of data set [7]: AUC in mouse at 5 mg/kg, po. Format: ADME, organism-based. The note with it: in vivo.
For data set [8], the target named is Cytochrome P450 3A4 (Homo sapiens, UniProt P08684). The experiment in a line: Inhibition of CYP3A4 (unknown origin) using midazolam as substrate. Format: ADME.
The target of data set [9] is Cytochrome P450 2C9 (Homo sapiens, UniProt P11712). Kind of data set: Inhibition of CYP2C9 (unknown origin) using […] as substrate. The class given is ADME.
Data set [10] in a line: Antagonist activity at GR in monkey PBMC assessed as reduction in dexamethasone-induced FKBP5 gene expression incubated for 6 hrs by RT-qPCR method. The class given is cell-based. The note with it: Macaca mulatta.
Data set [11] addresses T3, Glucocorticoid receptor (Homo sapiens) (UniProt P04150).
T3 sequence (whole entry): T1 sequence (P04150 whole entry)
The experiment in a line: (§1) Antagonist activity at GR in human OVCAR5 assessed as reduction in dexamethasone-induced FKBP5 gene expression incubated for 24 hrs by RT-qPCR method.

Data set [12] has as its target T1, Glucocorticoid receptor. The data set is described as §1.
Data set [13] deals with Mus musculus. The experiment in a line: In-vivo antagonist activity at GR in nude mouse xenografted with human OVCAR5 cells assessed as reduction in dexamethasone-induced FKBP5 gene expression at 25 to 75 mg/kg, po dosed as gavage and measured after 6 hrs by RT-qPCR method. The class given is functional, organism-based. In outline: (§2)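 OVCAR5 xenograft mice received dexamethasone 0.5 mg/kg by intraperitoneal injection with or without a single oral gavage dose of the antagonist at 25, 50 or 75 mg/kg. Tumors and plasma collected 6 h later. Tumor FKBP5 mRNA measured by RT-qPCR. Unbound plasma concentration of the antagonist determined, n = 4 mice per group. FKBP5 effects tested by one-way ANOVA with Dunnett's test versus the vehicle group.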
A general note: A xenograft is tissue or cells of one species grown in another, often human tumour cells in immunodeficient mice.

Data set [14] in a line: Unbound plasma concentration in nude mouse xenografted with human OVCAR5 cells at 25 to 75 mg/kg, po dosed as gavage and measured after 6 hrs. The class given is ADME, organism-based. The note with it: in vivo. In outline:
as §2

The subject of data set [15] is OVCAR-5. Kind of data set: Antitumor activity against human OVCAR5 cells xenografted in chronic cortisol treated nude mouse assessed as reduction in tumor volume at 75 mg/kg, po BID dosed via gavage. The class given is functional, organism-based. In outline:
(§3)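 Cortisol given in drinking water at 100 mg/L before tumor implantation and throughout the study. Mice bearing established OVCAR5 xenografts, n = 10 per group. Gemcitabine 100 mg/kg and carboplatin 60 mg/kg given every 3 days for 4 doses. Antagonist given at 75 mg/kg twice daily by oral gavage for the whole study. Tumor volume tracked, mean ± SEM, with significance assessed on day 21.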

In data set [16] the test system is OVCAR-5. The experiment in a line: Potentiation of gemcitabine-induced antitumor activity against human OVCAR5 cells xenografted in chronic cortisol treated nude mouse assessed as reduction in tumor volume at 75 mg/kg, po BID dosed via gavage co-treated with gencitabine at 100 mg/kg dosed every 3 days for 4 doses. Format: functional, organism-based. In outline:
as §3

Sequence of Cytochrome P450 3A4 (P08684 whole entry): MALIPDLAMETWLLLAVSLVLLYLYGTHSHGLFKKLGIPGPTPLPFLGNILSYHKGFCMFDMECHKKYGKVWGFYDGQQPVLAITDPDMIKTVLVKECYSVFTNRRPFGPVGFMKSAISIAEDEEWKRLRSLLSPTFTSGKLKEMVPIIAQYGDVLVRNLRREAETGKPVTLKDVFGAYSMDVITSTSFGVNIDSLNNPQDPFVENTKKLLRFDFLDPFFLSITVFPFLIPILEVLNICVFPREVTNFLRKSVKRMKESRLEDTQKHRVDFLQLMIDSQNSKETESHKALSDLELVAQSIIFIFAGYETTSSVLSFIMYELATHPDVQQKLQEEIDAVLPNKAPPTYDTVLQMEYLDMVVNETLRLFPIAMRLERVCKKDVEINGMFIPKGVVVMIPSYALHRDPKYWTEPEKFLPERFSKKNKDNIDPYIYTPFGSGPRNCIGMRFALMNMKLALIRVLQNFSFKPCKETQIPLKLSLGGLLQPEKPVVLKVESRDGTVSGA
Sequence of Cytochrome P450 2C9 (P11712 whole entry): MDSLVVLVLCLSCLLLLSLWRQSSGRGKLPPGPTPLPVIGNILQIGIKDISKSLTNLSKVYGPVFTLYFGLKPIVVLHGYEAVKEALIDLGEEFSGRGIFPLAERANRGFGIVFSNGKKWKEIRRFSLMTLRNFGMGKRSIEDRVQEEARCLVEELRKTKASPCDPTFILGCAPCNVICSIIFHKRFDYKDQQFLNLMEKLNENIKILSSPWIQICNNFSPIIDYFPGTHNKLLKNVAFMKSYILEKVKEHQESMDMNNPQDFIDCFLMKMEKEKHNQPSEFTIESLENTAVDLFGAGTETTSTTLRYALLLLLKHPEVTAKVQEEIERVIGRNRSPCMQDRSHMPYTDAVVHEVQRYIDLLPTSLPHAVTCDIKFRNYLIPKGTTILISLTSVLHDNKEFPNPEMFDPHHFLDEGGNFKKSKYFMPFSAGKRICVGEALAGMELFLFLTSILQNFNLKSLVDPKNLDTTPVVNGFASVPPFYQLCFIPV

In the case of `CC(C)N(C)c1ccc([C@H]2C[C@@]3(C)[C@@H](CC[C@@]3(O)C#CC(C)(C)C)[C@@H]3CCC4=CC(=O)CC[C@@H]4[C@H]32)cc1`, the 50% inhibitory concentration (IC50) was 5.6 nM in data set [1]; 1600 nM in [8]; above 10 µM in [9]; 11.1 nM in [10]; 17.2 nM in data set [12]. Further, in data set [2], the Activity entry is “Not Active”. The figures for the clearance in [3] and in data set [5] were 31.7 mL/min/kg and 18.3 mL/min/kg, respectively. In addition, the Vd in data set [4] amounted to 4.6 L/kg. The compound further gave a half-life in data set [6] of 732 min. Also, the AUC in data set [7] was 644 ng·h/mL. Further, the inhibition result in data set [11] and in data set [13] was “Dose-dependent effect” in each case. In data set [14], this compound registered a Cp(f) of 0.02 to 0.12 µM. Further, in data set [15], the TGI result was “inactive”. In addition, the result in data set [16] was Active.

For orientation: IC50 means the concentration needed to halve the response being measured. What is called clearance is a measure of how efficiently the substance is removed, as volume per time. One may read the half-life as the time in which the quantity being followed falls by half. The term AUC denotes concentration integrated over time.
